GRK2 inh: human GRK2 inhibition via aptamer displacement; P25098; bead flow cytometry, FAM-aptamer displacement from GRK2; inhibition of aptamer binding, % at 10 µM; 0.59% of 330,000 active;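 active means inhibition of aptamer binding above 40%, roughly 3 SD of noise, on plates passing a quality check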;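 further: median bead fluorescence of bound FAM aptamer so fluorescent compounds give negative values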
CaV13 FRET inh: Primary screen for inhibitors of IQ motif and Ca2+-dependent inactivation inhibitor domain binding in CACNA1D, Förster resonance energy transfer in living cells, …. HEK cells, CFP/YFP FRET ICDI-IQ, plate reader, 10 min; percent FRET-ratio fall versus neutral wells. inhibition, % at 12.3 µM. 0.098% of 340,000 active;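 active means mean replicate inhibition of at least 30% and at least 1% of replicates passing that level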;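 further: 0% = median of the neutral control wells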
T cell HTS: T cell immune modulators affecting CD8 T cell-vesicle binding; response (vesicle binding), % at 7 µM; 0.068% of 330,000 active; 2C CD8+ T cell-vesicle binding, flow cytometry; hits give low values;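 active means response, share of CD8 T cells binding vesicles, and their 90th percentile fluorescence all below set limits, cut at about 80% in these data, passing the limit was not always enough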;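 further: values below 100% mean blocked vesicle binding to the CD8+ T cells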
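System: murine 2C transgenic CD8+ T lymphocytes; also added: QL9-loaded Drosophila micro-vesicles; times: binding 1.5 h at 37 °C; measured by: flow cytometry, PE anti-B7-1 (FL2) versus Alexa647 anti-CD8 (FL8), PFA-fixed; control set: Peptide-free naked vesicles (low) and QL9 vesicles with 0.7% DMSO vehicle (high)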
proCasp7 act: counter-screen: procaspase-7 (human) activation. 0.093% of 330,000 active. recombinant procaspase-7, Ac-DEVD-pNA absorbance 405 nm; D23A/D198A/D206A triple mutant, cannot self-cleave; scale: DMSO 0, 5 µM enzyme 100. AID 463210. P55210. activation, % at 8.5 µM;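 active means percent activation above the screen-wide mean plus 3 SD, cut at about 25% in these data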
Target sequence (P55210 whole entry D23A/D198A/D206A): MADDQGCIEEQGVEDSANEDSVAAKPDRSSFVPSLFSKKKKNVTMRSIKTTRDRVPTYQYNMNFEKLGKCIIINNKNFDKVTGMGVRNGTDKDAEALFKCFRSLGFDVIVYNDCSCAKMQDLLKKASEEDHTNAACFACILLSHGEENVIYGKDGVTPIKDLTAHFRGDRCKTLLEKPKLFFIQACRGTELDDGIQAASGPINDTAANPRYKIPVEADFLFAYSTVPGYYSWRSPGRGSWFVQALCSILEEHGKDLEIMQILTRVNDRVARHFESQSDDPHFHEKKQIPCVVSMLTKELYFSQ
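System: Procaspase-7 triple mutant (PC-7 D3A); measure: % activation from two-timepoint absorbance difference, scaled to controls; times: 1 h compound preincubation, 2 h substrate cleavage, 25 °C; also added: Ac-DEVD-pNA substrate, 400 µM as added; measured by: Epi-absorbance of released pNA at 405 nm, two timepoints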
procasp3 activ: activators of human procaspase-3. P42574. recombinant procaspase-3 D3A, Ac-DEVD-pNA absorbance 405 nm. activation, % at 8.5 µM. 0.11% of 330,000 active. AID 463141;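 active means activation above the mean of all tested compounds plus 3 SD, cut at about 21% in these data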;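 further: 0% = DMSO alone and 100% = DMSO wells spiked with extra 5 µM PC-3 D3A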
Target sequence (P42574 whole entry D9A/D28A/D175A): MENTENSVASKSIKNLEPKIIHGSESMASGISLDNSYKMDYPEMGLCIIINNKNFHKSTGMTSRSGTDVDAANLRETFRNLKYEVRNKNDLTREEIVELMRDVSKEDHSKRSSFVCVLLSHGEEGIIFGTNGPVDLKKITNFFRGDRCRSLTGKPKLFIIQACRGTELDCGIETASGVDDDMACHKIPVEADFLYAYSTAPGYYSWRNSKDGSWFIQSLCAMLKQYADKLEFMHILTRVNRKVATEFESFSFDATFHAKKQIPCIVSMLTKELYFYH
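Assay system – Procaspase-3 D3A mutant, all three cleavage aspartates alanine · Controls – DMSO-only low control, 5 µM PC-3 D3A high control · Schedule – 1 h compound preincubation, 2 h substrate hydrolysis at 25 °C · Signal – 405 nm absorbance of p-nitroaniline, reads at 0 and 120 min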
aDG glyco up: increases alpha dystroglycan glycosylation. 0.22% of 360,000 active. AID 624168. Pro5-aDG cells, alpha-DG glycosylation AlphaScreen (IIH6); 0% Pro5, 100% B10-LARGE cell signal. activation, % at 10 µM;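 active means activation of at least 8% versus controls, or a plate z-score of at least 8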;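 further: Pro5 are CHO cells carrying HIG-tagged alpha-DG that lacks glycosylation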
GRK2 CP1: confirmation of human GRK2 inhibitors displacing RNA aptamer. shares compounds with GRK2 inh. bead-bound GRK2, FAM-aptamer displacement, flow cytometry. aptamer displacement, % at 10 µM. 4% of 2,000 active. AID 504451;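 active means aptamer displacement above 40%, near three times the noise of non-fluorescent compounds, on plates passing quality checks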;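 further: negative values mostly reflect intrinsic compound fluorescence rather than true enhancement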
Aptamer quench SP: aptamer fluorescence quenching in GRK2 counter-screen; shares compounds with GRK2 inh; Carboxyfluorescein RNA aptamer on beads, flow cytometry quenching; hits give low values; fluorescence response (% of DMSO), % at 10 µM; 2,000 tested, under 10 active;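 active means compounds that quench the bead-bound fluorescent RNA probe, cutting fluorescence to under half of the solvent control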;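 further: counterscreen run without GRK2 so only probe quenching by compound is measured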
GRK2 confirm 2: confirmation of human GRK2 inhibitors binding RNA aptamer site. shares compounds with GRK2 inh. bead-bound GRK2, FAM-aptamer displacement, flow cytometry. inhibition of aptamer binding, % at 10 µM. 360 tested, under 10 active;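 active means inhibition of aptamer binding above 40%, about triple the noise seen with nonglowing compounds, on plates passing quality control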;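 further: negative values mostly come from compounds that fluoresce themselves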
FAM quench SP: counter-screen for GRK2 binding hits: quenchers of fluorescent RNA aptamer; 360 tested, under 10 active; AID 588494; fluorescence response vs DMSO, % at 10 µM; shares compounds with GRK2 inh; carboxyfluorescein RNA aptamer beads, flow cytometry quenching; hits give low values;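 active means response vs DMSO under 50%, meaning signal dropped by over half, treated as fluorescence quencher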;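 further: labelled aptamer on streptavidin beads without GRK2 as a quench counter-screen; 100% = bead fluorescence of DMSO wells and lower means quenching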
* marks the source's active call; other numbers are inactive results; i = inactive; . = not tested or not shown. A selection: hits, their analogues and other compounds. The true share with any hit is near 1.1%.

SMILES | GRK2 inh | CaV13 FRET inh | T cell HTS | proCasp7 act | procasp3 activ | aDG glyco up | GRK2 CP1 | Aptamer quench SP | others
COc1ccc2c(c1)[C@@H](NC(=O)c1ccncc1)[C@@H]1Cc3ccccc3[C@H]21 | . | -6 | . | . | . | . | . | .
O=C(NNS(=O)(=O)c1ccc([N+](=O)[O-])cc1)C(=O)Nc1cccc(C(=O)O)c1 | 69* | -2 | 234 | -16 | -3 | 6 | 5 | 102
CSc1ccc(C(=O)C2CCCN(C(=O)CCCn3cncn3)C2)cc1 (stereo not drawn) | 76* | -4 | 475 | 5 | -8 | 0 | 6 | 96
CCn1cc(Cl)c(C(=O)NNC(=O)CCn2cc([N+](=O)[O-])cn2)n1 | 63* | . | 197 | 7 | 7 | 0 | . | . | GRK2 confirm 2=-34;FAM quench SP=101
COc1ccccc1CNC(=O)c1cccc(NC(=O)c2ccccc2)c1 | 1 | -6 | 366 | 5 | 1 | 2 | -2 | 95
O=C(Nc1cccnc1)c1c(O)c2cccc3c2n(c1=O)CC3 | 65* | . | 797 | 4 | 0 | 0 | -63 | 111
COc1ccc(Cl)cc1N1C(=O)[C@@H]2C(c3cccc(OC)c3OC)=NO[C@@H]2C1=O | 6 | -4 | 265 | 13 | 5 | 0 | . | . | GRK2 confirm 2=8;FAM quench SP=102
COc1ccccc1N1CCN(C(=O)NC23CC4CC(CC(C4)C2)C3)CC1 | 0 | 7 | 178 | 3 | -2 | 0 | . | .
COc1cc2nc(-c3cccs3)oc(=O)c2cc1OC | 74* | -9 | 255 | 5 | 1 | 0 | -1 | 100
CC(CCc1ccccc1)NC(=O)CN1CCN(Cc2ccc(Cl)cc2)C1=O (stereo not drawn) | 1 | -5 | 285 | -6 | 0 | 0 | . | .
Cc1cc2cc(CNC(=O)c3ccc(S(=O)(=O)N4CCCCC4)cc3)ccc2n1C | 66* | -3 | 361 | 8 | -1 | 0 | 0 | 99 | GRK2 confirm 2=-12;FAM quench SP=100
N#C/C(C(=O)N1CCCCC1)=C1/N=C(NC(=O)c2ccc(F)cc2)c2ccccc21 | 3 | -5 | 470 | 5 | 0 | 0 | . | .
Cc1ccc(CNC(=O)COC(=O)Cc2ccc(-c3ccccc3)cc2)cc1 | 0 | -2 | 178 | -4 | -1 | 0 | -3 | 99
O=C(COc1cccnc1[N+](=O)[O-])NC1CCS(=O)(=O)C1 (stereo not drawn) | 70* | -5 | 229 | 2 | 1 | 0 | . | . | GRK2 confirm 2=-43;FAM quench SP=101
O=C(Nc1nc2ccccc2s1)c1ccc2sc([C@H]3C[C@H](O)[C@@H](CO)O3)nc2c1 | . | -5 | . | . | . | 0 | . | .
Cc1cccc(-n2c(N)c(-c3nc4ccccc4n3C)c3nc4ccccc4nc32)c1 | 97* | -21 | 267 | -21 | -43 | 2 | . | . | GRK2 confirm 2=-104;FAM quench SP=100
CC(C)OCCCNC(=O)Nc1cccc2ccccc12 | 2 | -5 | 332 | 0 | 11 | 0 | . | .
CCc1nc2ccc(C(=O)NCC3CCCCC3)cn2c1N(C)C(=O)c1cccc(OC)c1 | . | -4 | . | . | . | 0 | . | .
Cc1cc(CNCc2cn(C)nc2-c2ccc(Oc3ccccc3)cc2)on1 | 100* | -5 | 184 | -5 | 5 | 0 | 0 | 101
O=C(C1COc2ccccc2O1)N1CCN(c2ccc([N+](=O)[O-])cc2)CC1 (stereo not drawn) | 98* | -2 | 621 | -12 | -10 | 2 | -2 | 98
CCOC(=O)N1CCN(c2ncnc3c2[nH]c2ccc(OC)cc23)CC1 | 0 | -5 | 214 | -3 | 1 | 1 | . | .
CC(C(=O)N1CCOCCOCCOCC1)N1C(=O)c2ccccc2C1=O (stereo not drawn) | 86* | -5 | 212 | 10 | 1 | 0 | -1 | 98
O=c1sc2ccccc2n1Cc1ccccc1 | 85* | -3 | 209 | 3 | 11 | 0 | -1 | 95
COc1cc(SSc2cc(OC)cc([N+](=O)[O-])c2N)c(N)c([N+](=O)[O-])c1 | 87* | -3 | 24 | -46 | -30 | 0 | -14 | 95
O=C(/C=C(\Nc1cccc(Cl)c1)c1ccccc1)c1ccccc1 | . | -10 | . | . | . | . | . | .
SMILES | GRK2 inh | CaV13 FRET inh | T cell HTS | proCasp7 act | procasp3 activ | aDG glyco up | GRK2 CP1 | Aptamer quench SP | others
Cc1sc2nc(CN(Cc3ccccc3)C(=O)NC3CCCCC3)[nH]c(=O)c2c1C | 30 | -5 | 346 | -7 | 2 | 0 | -2 | 101
COc1ccc(CN2CCN(C(C)C)C(CCO)C2)cc1Cn1cncn1 (stereo not drawn) | 46* | -5 | 151 | 3 | 3 | 0 | -3 | 98
Cc1ccc(NC(=O)CC(C)S(=O)(=O)c2ccc3c(c2)NC(=O)CO3)c(Cl)c1 (stereo not drawn) | 0 | -1 | 213 | -1 | -4 | 0 | . | . | GRK2 confirm 2=-40;FAM quench SP=102
COc1ccc(CN(C)C(=O)C(Cc2ccccc2)NC(=O)c2ccccc2)c(OC)c1 (stereo not drawn) | 0 | -6 | 175 | 0 | -2 | 0 | . | .
O=C(Cn1cc([N+](=O)[O-])cn1)Nc1ccccn1 | 60* | -3 | i | -1 | -4 | 0 | -1 | 96
COc1ccc(C(CC(=O)N2CCOCC2)c2c(OC)cc(OC)c3c(-c4ccccc4)cc(=O)oc23)cc1 (stereo not drawn) | 48* | -6 | 174 | 11 | 1 | 0 | -1 | 94
COc1cccc(-c2ncn(CCc3ccccc3OC)c2CC(C)C)c1 | . | -11 | . | . | . | . | . | .
O=C(CN1C(=O)CCSc2ccc(S(=O)(=O)N3CCCC3)cc21)Nc1ccccc1Cl | 0 | -3 | 243 | -9 | 3 | 0 | . | .
CCCCCc1ccc(-c2cn(Cc3ccc(C(=O)c4ccccc4)cc3)nn2)cc1 | 3 | -4 | 838 | -13 | 1 | 0 | . | .
Cc1ccc(-c2cn3nc(-c4ccccc4)c(-c4ccccc4)nc3n2)cc1 | 66* | -3 | 694 | -26 | -18 | 0 | 3 | 103
CC(C)(C)OC(=O)n1cc(C(=O)c2ccccc2O)cn1 | 1 | -2 | 185 | 1 | -5 | 0 | . | .

Screening data from PubChem.
